Measurements published in ChEMBL document CHEMBL5338733, “Heterobifunctional Ligase Recruiters Enable pan-Degradation of Inhibitor of Apoptosis Proteins” (J Med Chem, 2023).
Calls of active or inactive are those of the source. No cut-off for these calls is given here.

Columns and labels:
Assay type in all cases: cell-based
[1] = molecular target: E3 ubiquitin-protein ligase XIAP (Homo sapiens) (UniProt P98170); test: Induction of XIAP degradation in human MM1.S cells at 100 nM incubated for 3 hrs by diaPASEF-based analysis
Procedure, shortened: (§1)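 MM.1S cells exposed to DMSO or 0.1 μM compound for 3 h, then washed with PBS and snap-frozen. Lysed in 8 M urea/EPPS pH 8.5 buffer. 50 μg protein reduced, alkylated, precipitated, then digested with LysC and trypsin. Analysed by diaPASEF on timsTOF Pro2. Missing values imputed from a Gaussian distribution; log2 fold change versus DMSO with limma statistics.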

[2] = molecular target: Baculoviral IAP repeat-containing protein 2 (Homo sapiens) (UniProt Q13490); test: Induction of cIAP1 degradation in human MM1.S cells at 100 nM incubated for 3 hrs by diaPASEF-based analysis; procedure, shortened: as §1
[3] = molecular target: Protein cereblon/Baculoviral IAP repeat-containing protein 2 (Homo sapiens) (UniProt Q13490+Q96SW2); test: PROTAC activity at CRBN/IAP in human MM1.S cells assessed as induction of cIAP1 degradation at 100 nM incubated for 3 hrs by diaPASEF-based analysis; procedure, shortened: as §1
[4] = molecular target: Protein cereblon/Baculoviral IAP repeat-containing protein 3 (Homo sapiens) (UniProt Q13489+Q96SW2); test: PROTAC activity at CRBN/IAP in human MM1.S cells assessed as induction of cIAP2 degradation at 100 nM incubated for 3 hrs by diaPASEF-based analysis; procedure, shortened: as §1
[5] = molecular target: Protein cereblon-IAP (Homo sapiens) (UniProt P98170+Q13489+Q13490+Q96SW2); test: PROTAC activity at CRBN/IAP in human MM1.S cells assessed as induction of CRBN degradation at 100 nM incubated for 3 hrs by diaPASEF-based analysis; procedure, shortened: as §1
[6] = molecular target: Cereblon/Ikaros (Homo sapiens) (UniProt Q96SW2+Q13422); test: PROTAC activity at CRBN/IKZF1 in human MM1.S cells assessed as induction of IKZF1 degradation at 100 nM incubated for 3 hrs by diaPASEF-based analysis; procedure, shortened: as §1
[7] = molecular target: von Hippel-Lindau disease tumor suppressor (Homo sapiens) (UniProt P40337); test: Induction of VHL degradation in human MM1.S cells at 100 nM incubated for 3 hrs by diaPASEF-based analysis; procedure, shortened: as §1
[8] = molecular target: Protein cereblon/Zinc finger protein Aiolos (Homo sapiens) (UniProt Q96SW2+Q9UKT9); test: PROTAC activity at CRBN/IKZF3 in human MM1.S cells assessed as induction of IKZF3 degradation at 100 nM incubated for 3 hrs by diaPASEF-based analysis; procedure, shortened: as §1
[9] = molecular target: Protein cereblon/E3 ubiquitin-protein ligase XIAP (Homo sapiens) (UniProt P98170+Q96SW2); test: PROTAC activity at CRBN/IAP in human MM1.S cells assessed as induction of XIAP degradation at 0.1 uM incubated for 3 hrs by diaPASEF-based proteomics analysis; procedure, shortened: as §1
Protein cereblon/E3 ubiquitin-protein ligase XIAP (Homo sapiens), sequence (P98170 whole entry, looked up): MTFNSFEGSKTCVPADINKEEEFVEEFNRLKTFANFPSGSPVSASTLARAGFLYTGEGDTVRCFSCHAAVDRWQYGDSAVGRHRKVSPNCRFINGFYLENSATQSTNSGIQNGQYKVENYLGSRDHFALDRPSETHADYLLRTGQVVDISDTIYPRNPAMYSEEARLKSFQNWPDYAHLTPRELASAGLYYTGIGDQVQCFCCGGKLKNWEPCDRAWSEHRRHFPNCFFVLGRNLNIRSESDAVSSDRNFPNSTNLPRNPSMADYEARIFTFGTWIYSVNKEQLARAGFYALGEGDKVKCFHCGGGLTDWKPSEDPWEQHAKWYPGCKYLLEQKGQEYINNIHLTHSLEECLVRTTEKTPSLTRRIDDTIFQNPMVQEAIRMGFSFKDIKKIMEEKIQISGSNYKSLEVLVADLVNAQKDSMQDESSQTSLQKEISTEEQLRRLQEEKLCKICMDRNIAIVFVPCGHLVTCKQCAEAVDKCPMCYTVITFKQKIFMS
Protein cereblon/E3 ubiquitin-protein ligase XIAP (Homo sapiens), sequence (Q96SW2 whole entry, looked up): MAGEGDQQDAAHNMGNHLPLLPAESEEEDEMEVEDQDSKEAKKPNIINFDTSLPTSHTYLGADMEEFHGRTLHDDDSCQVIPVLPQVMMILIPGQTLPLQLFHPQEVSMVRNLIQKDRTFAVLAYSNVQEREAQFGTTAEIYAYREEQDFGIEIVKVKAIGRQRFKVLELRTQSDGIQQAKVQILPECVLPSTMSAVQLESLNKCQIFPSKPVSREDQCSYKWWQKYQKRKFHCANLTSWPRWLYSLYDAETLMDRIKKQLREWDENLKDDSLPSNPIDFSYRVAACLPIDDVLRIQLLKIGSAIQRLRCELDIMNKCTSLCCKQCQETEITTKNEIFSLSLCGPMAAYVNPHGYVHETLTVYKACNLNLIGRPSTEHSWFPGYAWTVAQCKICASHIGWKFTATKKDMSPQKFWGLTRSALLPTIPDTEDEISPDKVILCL

Protein cereblon/Zinc finger protein Aiolos (Homo sapiens), sequence (Q96SW2 whole entry, looked up): as above
Protein cereblon/Zinc finger protein Aiolos (Homo sapiens), sequence (Q9UKT9 whole entry, looked up): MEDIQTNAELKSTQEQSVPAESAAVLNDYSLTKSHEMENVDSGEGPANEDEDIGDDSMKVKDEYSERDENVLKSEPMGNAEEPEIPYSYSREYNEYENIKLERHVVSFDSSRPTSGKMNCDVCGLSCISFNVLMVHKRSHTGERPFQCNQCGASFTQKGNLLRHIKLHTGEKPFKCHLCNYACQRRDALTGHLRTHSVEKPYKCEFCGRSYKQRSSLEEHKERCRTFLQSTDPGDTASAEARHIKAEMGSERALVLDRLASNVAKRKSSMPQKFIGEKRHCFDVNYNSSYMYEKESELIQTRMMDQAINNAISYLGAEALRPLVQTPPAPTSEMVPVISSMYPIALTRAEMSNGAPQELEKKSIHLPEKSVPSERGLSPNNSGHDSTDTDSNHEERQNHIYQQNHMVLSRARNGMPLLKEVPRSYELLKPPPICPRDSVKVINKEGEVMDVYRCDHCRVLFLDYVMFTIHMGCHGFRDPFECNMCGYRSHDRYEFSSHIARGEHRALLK
Protein cereblon-IAP (Homo sapiens), sequence (P98170 whole entry, looked up): as the sequence (P98170 whole entry, looked up) above
Protein cereblon-IAP (Homo sapiens), sequence (Q13489 whole entry, looked up): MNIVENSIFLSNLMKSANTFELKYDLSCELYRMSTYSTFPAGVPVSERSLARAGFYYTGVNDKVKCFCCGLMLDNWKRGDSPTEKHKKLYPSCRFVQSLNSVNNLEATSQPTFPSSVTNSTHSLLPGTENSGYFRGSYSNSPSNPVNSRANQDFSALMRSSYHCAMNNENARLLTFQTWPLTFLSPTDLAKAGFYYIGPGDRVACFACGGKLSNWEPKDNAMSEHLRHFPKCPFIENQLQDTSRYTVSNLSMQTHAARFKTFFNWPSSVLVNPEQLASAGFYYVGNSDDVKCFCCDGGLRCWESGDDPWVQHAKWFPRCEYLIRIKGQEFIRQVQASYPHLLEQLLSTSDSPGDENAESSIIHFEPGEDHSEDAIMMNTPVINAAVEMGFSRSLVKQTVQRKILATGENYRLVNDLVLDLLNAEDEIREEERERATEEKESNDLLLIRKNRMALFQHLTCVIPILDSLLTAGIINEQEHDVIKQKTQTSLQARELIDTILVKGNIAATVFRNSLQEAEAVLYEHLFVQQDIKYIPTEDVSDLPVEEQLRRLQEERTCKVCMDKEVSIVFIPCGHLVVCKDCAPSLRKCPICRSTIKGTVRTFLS
Protein cereblon-IAP (Homo sapiens), sequence (Q13490 whole entry, looked up): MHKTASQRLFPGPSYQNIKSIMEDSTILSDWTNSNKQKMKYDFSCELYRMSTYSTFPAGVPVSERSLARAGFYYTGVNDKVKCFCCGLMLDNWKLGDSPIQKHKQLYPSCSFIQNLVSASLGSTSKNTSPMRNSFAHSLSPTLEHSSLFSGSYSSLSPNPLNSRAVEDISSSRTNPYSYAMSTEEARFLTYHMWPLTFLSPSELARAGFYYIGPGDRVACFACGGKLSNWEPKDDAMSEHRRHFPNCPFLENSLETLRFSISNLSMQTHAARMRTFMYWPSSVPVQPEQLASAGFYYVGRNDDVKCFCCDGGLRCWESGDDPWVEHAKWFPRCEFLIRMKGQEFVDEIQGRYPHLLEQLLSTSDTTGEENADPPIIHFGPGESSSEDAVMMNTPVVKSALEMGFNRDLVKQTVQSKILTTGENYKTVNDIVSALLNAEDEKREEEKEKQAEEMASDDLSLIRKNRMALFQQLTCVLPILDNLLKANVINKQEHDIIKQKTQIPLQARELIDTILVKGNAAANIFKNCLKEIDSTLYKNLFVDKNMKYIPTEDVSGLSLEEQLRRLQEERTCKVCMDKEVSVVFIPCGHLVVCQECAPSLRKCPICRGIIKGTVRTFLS
Protein cereblon-IAP (Homo sapiens), sequence (Q96SW2 whole entry, looked up): as the sequence (Q96SW2 whole entry, looked up) above
E3 ubiquitin-protein ligase XIAP (Homo sapiens), sequence (P98170 whole entry): as the sequence (P98170 whole entry, looked up) above
Protein cereblon/Baculoviral IAP repeat-containing protein 3 (Homo sapiens), sequence (Q13489 whole entry, looked up): as the sequence (Q13489 whole entry, looked up) above
Protein cereblon/Baculoviral IAP repeat-containing protein 3 (Homo sapiens), sequence (Q96SW2 whole entry, looked up): as the sequence (Q96SW2 whole entry, looked up) above
Baculoviral IAP repeat-containing protein 2 (Homo sapiens), sequence (Q13490 whole entry): as the sequence (Q13490 whole entry, looked up) above
Protein cereblon/Baculoviral IAP repeat-containing protein 2 (Homo sapiens), sequence (Q13490 whole entry, looked up): as above
Protein cereblon/Baculoviral IAP repeat-containing protein 2 (Homo sapiens), sequence (Q96SW2 whole entry, looked up): as the sequence (Q96SW2 whole entry, looked up) above
von Hippel-Lindau disease tumor suppressor (Homo sapiens), sequence (P40337 whole entry, looked up): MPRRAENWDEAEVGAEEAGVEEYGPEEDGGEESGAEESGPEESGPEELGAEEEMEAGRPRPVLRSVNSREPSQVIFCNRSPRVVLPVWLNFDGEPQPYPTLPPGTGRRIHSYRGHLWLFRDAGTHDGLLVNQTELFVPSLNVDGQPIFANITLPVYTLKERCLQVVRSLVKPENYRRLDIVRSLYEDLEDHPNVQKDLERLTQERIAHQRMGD

SMILES	Activity [1]	Activity [2]	Activity [3]	Activity [4]	Activity [5]	Activity [6]	Activity [7]	Activity [8]	Activity [9]
CN[C@@H](C)C(=O)N[C@@H](C(=O)N1CCC[C@H]1C(=O)N[C@@H]1c2ccccc2C[C@@H]1OCC#CC#CCO[C@H]1Cc2ccccc2[C@H]1NC(=O)[C@@H]1CCCN1C(=O)[C@H](NC(=O)[C@H](C)NC)C1CCCCC1)C1CCCCC1	inactive	Active	–	–	–	–	–	–	–
CN[C@@H](C)C(=O)N[C@H](C(=O)N1C[C@@H](Oc2cccc(OCCCCCCOCCCCCCOCCCCCCNc3cccc4c3C(=O)N(C3CCC(=O)NC3=O)C4=O)c2)C[C@H]1C(=O)N[C@@H]1CCCc2ccccc21)C1CCCCC1 (some centres undefined)	–	–	inactive	inactive	inactive	inactive	inactive	inactive	Active
